Consider 84 variants from the RNAGym collection of RNA variant scans (doi:10.1126/science.aae0568).

This sample holds only a part of the variants without activity.

First the molecules themselves.
B1: tRNA (parent)
chain: GUUCCGUUGGCGUAAUGGUAACGCGUCUCCCUCCUAAGGAGAAGACUGCGGGUUCGAGUCCCGUACGGAACG

In this data set the parent is B1. Nature of the data set: yeast fitness relative to wild type (ratio to wild type); higher = fitter; tRNA-Arg(CCU), competitive growth, 37 C, YPD. The procedure, abridged: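 Variants of the tRNA-Arg(CCU) gene, chemically synthesised with a 3% per-site mutation rate at 69 sites, were placed at the native genomic locus in Saccharomyces cerevisiae. The pooled strains were competed in YPD at 37°C for 24 hours in six parallel replicates. Gene amplicons from the start population and from each end population were read by 100-nucleotide paired-end sequencing. Darwinian fitness relative to wild type came from changes in genotype frequencies; genotypes needed ≥ 100 starting reads, and estimates < 0.5 were set to 0.5.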
Consider C5G C34A A36U G51C G56A, for which the yeast fitness amounted to 0.797. For C5A U16A A43G U59A C61A the value was ≤ 0.5; for C5G A15U C30A C31A C66G, ≤ 0.5; for C5G A36C A42G, ≤ 0.5. For C5G C30G C61G the value was ≤ 0.5.

As to C5G A21C A43U A70G, the yeast fitness is ≤ 0.5. Then C5A U16A C22G A37U, with 0.717. Turning to C5G A65U, the yeast fitness was found to be 0.796.

For C5G A65C G68A, the yeast fitness was 0.671. Then C5G C24A A42U A57C U64A, with ≤ 0.5; and C5G A15C A21U C24U A57G G67U, with ≤ 0.5. C5A U35G U47C C61G: the yeast fitness was ≤ 0.5.

As for C5G A14U G25A G56A G67A, the yeast fitness was ≤ 0.5.

Take C5G A21C U32C G39A A57U U59C: the yeast fitness was ≤ 0.5. Regarding C5G A20G A36C A42G, the yeast fitness is ≤ 0.5. For C5G C34A A36C A42G the value was ≤ 0.5. With C5G C31G A57C, the yeast fitness worked out at 0.502.

With C5G C11A U19C A20C C33A C61G, the yeast fitness turned out to be 0.676. For C5G A43C G52C, the yeast fitness was ≤ 0.5. For C5G C29U C31G G44C the value was 0.556; for C5G A45C U64G, ≤ 0.5.

As to C5G A36G G44C, the yeast fitness is 0.672. In the case of C5G A42U G63A, the yeast fitness was determined as 0.531.

In the case of C5G A42U A70C, the yeast fitness is 0.681. With C5G A14C U28A C31A A45U C49A C66U, the yeast fitness was ≤ 0.5. On to C5G A14U C33G A43U U54C, for which the yeast fitness is ≤ 0.5. For C5G A40G the value was 0.755.

In the case of C5G A40U, the yeast fitness was 0.876. Regarding C5A U28G C30G A40C A42U, the yeast fitness is ≤ 0.5. Then C5G A14C C29U C33G, with ≤ 0.5; and C5A U28G C66U, with ≤ 0.5; and C5G A45U A57U, with 0.565. Then C5G C11G A20C C33U C34U, with ≤ 0.5; and C5A U26A C66A, with ≤ 0.5; and C5G A14C G18A A43G A45C C46U, with 0.579.

For C5G C30U A40G C55U, the yeast fitness was ≤ 0.5. Then C5A U54C C61U C62U A69U, with 0.546; and C5A U16G A21C C24U C30A, with 0.618. For C5G A21G C27G C34G A43C C46G A70U the value was 0.569; for C5G A14C G38C G39A A43C C60G A65C, ≤ 0.5; for C5G A14U G67A A69G, 0.503.

C5G A21G U32C A65U G68A: the yeast fitness was found to be 0.507. Consider C5G C30G C66A, for which the yeast fitness is ≤ 0.5. For C5G A14G A21U A57U, the yeast fitness is ≤ 0.5. As to C5G A20G A40G G44A C46G, the yeast fitness stood at 0.517.

In the case of C5G A14U G68C, the yeast fitness was ≤ 0.5. C5G C22G A45G A65U: the yeast fitness was ≤ 0.5.

Turning to C5G C30U A36U G51C, the yeast fitness was ≤ 0.5.

For the variant C5G A69C A70U, the yeast fitness worked out at 0.765.

On to C5G C31A A36C A43C C55G, for which the yeast fitness came out at 1.06. For C5G A21G G44A G58C the value was 0.616.

As to C5A U59C, the yeast fitness came out at 0.807.

Turning to C5A U59G, the yeast fitness worked out at 0.746. For C5G C34A G39C G52A G58A the value was 0.532; for C5G A14C G23C C33U G38A G58C A70G, ≤ 0.5. For C5G A14C G18A A21G A36U A45U the value was ≤ 0.5; for C5G A43C G67A, 0.565. Then C5G A14C G18A A43G A45C C46U A69C, with ≤ 0.5; and C5G C22U C31G C60A, with ≤ 0.5. Take C5G C11G A14U A15U A65G: the yeast fitness was ≤ 0.5. Then C5G A15U U35A G50A U54G, with ≤ 0.5. C5G C22A U26C C33G G63A: the yeast fitness is ≤ 0.5. With C5G C11U A14G G25C C29G, the yeast fitness is ≤ 0.5. Then C5G A21G C49A U54C A65G, with ≤ 0.5. Then C5G A20C C27G C49U U53A, with 0.568; and C5G C30U U47A G51A A57G, with ≤ 0.5.

On to C5G C29A U53C C62A G67A, for which the yeast fitness was ≤ 0.5. Then C5G C34G C46U C49U, with ≤ 0.5. Then C5G C11U C34A U47A, with 0.528; and C5G A20U G68C, with ≤ 0.5. Then C5G C27A, with 0.709. For the variant C5G C27U, the yeast fitness is 0.651. For C5G A42U A57U U59A A69C the value was ≤ 0.5; for C5G A15G C27G U28A U32A A45G C46U G56C C61U, 0.736; for C5G A45C A57U, ≤ 0.5. For C5G A14U G18A A21U A42G the value was 0.646; for C5A U13C C29U G56C, ≤ 0.5. Then C5G A14C C31G G56A A70U, with ≤ 0.5; and C5G C27U G41C A57C, with 0.565; and C5G A37C A42U, with 0.533. Take C5G C29G G41C A57U: the yeast fitness is ≤ 0.5.

For the variant C5G C11G A42G G68A, the yeast fitness was ≤ 0.5. For C5G A14C A37G C62G A69U the value was ≤ 0.5.

On to C5G C11A A14G G25C C29G C66U, for which the yeast fitness is ≤ 0.5.
